CXCR6 block: CXCR6 receptor inhibitors, primary screen, cell-based, beta-arrestin, luminescence, CHO-K1 PathHunter, 1536-well. inhibition, % at 20 µM. hit rate 0.36% among 360,000; in the data active = inhibition above about 34%, passing the limit was not always enough;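 also: antagonist mode with CXCL16 agonist at 10 nM final; 0% = 10 nM CXCL16 with DMSO and 100% = unstimulated wells without agonist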
Target sequence (O00574 whole entry, looked up): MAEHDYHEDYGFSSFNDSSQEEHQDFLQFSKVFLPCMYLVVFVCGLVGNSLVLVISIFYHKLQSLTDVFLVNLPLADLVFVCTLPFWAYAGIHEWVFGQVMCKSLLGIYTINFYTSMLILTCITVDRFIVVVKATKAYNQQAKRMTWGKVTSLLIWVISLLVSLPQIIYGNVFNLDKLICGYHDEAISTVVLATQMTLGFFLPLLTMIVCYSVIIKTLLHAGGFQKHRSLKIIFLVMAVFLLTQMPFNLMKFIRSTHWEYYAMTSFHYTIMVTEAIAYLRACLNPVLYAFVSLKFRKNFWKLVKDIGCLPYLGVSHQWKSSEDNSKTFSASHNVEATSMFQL
APJ antag: antagonists of human apelin receptor APJ, primary screen, CHO-K1 cells, beta-arrestin complementation, luminescence; P35414; hit rate 0.32% among 330,000; inhibition, % at 20 µM;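 active = inhibition above about 40% at 20 µM, limit read from the data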;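 also: cells challenged with 10 nM apelin-13 agonist together with compound; plate controls were apelin-13 plus DMSO wells for no effect and DMSO wells lacking apelin-13 for full effect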
CCR6 antag: CCR6 receptor antagonists, primary screen, cell-based, CHO-K1, luminescence, beta-arrestin, uHTS; CHO-K1 CCR6 PathHunter beta-arrestin, CCL20-stimulated; inhibition, % at 20 µM; hit rate 0.49% among 340,000; AID 493098, 2011;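 active = compounds whose inhibition of the agonist-driven luminescence signal at 20 µM reaches about 50%, limit read from the data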;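 also: cells stimulated with CCL20 at 14 nM final; plate controls were DMSO with CCL20 for no effect and DMSO without agonist for full effect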
HTR2A ag: mouse Htr2a agonists via beta-arrestin recruitment, primary screen, cell-based, luminescence; 5-hydroxytryptamine receptor 2A (Mus musculus), P35363; CHO-K1 mHTR2A beta-arrestin complementation; percent of 30 µM serotonin response; activation, % at 7.6 µM; hit rate 0.66% among 360,000; AID 624169, 2012;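 active = activation above a run cutoff, the mean activation of all tested compounds plus 3 SD, cut at about 14% in these data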;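 also: 0% = plate median of compound wells and 100% = 30 µM serotonin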
EBI2 block: EBI2 receptor antagonists, beta-arrestin recruitment, primary screen, cell-based, luminescence, 7a,25-OHC stimulation, uHTS | AID 651636, 2012 | hit rate 0.81% among 360,000 | inhibition, % at 5 µM | 7a,25-OHC stimulated; in the data active = inhibition above about 38%;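 also: enzyme fragment complementation signal reports receptor beta-arrestin coupling in cells; 0% = agonist plus DMSO wells and 100% = wells without agonist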
Target sequence (P32249 whole entry, looked up, the tested form may be a part): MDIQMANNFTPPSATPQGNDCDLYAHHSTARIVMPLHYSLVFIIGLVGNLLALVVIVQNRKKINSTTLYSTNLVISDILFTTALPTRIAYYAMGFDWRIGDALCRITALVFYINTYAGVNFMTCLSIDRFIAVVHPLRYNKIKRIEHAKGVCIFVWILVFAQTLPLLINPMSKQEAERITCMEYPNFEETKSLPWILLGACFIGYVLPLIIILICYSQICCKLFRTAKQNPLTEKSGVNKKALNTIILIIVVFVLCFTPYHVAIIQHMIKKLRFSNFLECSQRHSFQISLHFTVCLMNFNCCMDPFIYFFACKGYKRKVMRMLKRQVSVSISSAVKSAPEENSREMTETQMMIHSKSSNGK
APJ ag: agonists of human apelin receptor APJ, primary screen, CHO-K1 cells, PathHunter beta-arrestin, luminescence; P35414; 0% DMSO wells, 100% apelin; activation, % at 20 µM; hit rate 0.11% among 330,000; AID 2520, 2010;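 active = activation more than six SD over the plate average, tested at 20 µM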;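 also: 0% = DMSO alone and 100% = apelin-13 at 10 nM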
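Test system – PathHunter CHO-K1 APJ (AGTRL-1) beta-arrestin reporter cells · Input – 1000 cells/well · Compound – single test compound dose, 20 µM final, 1% DMSO · Times – compound stimulation 90 min at 25 °C, detection 60 min · Technique – beta-gal luminescence · Read-out basis – APJ–arrestin association signal · Control set – negative DMSO alone, positive Apelin-13 at 10 nM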
EBI2 antag conf: EBI2 antagonist hit retest, beta-arrestin, confirmation, cell-based, single concentration, luminescence, 7a,25-OHC stimulation; shares compounds with EBI2 block; 7a,25-OHC antagonism; inhibition, % at 5 µM; hit rate 29% among 2,400; AID 651997, 2013;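 active = inhibition of at least 50%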
EBI2 agonist: EBI2 agonist activity of antagonist hits, confirmation, counter-screen for EBI2 antagonist project, cell-based, single concentration, agonist mode, luminescence; shares compounds with EBI2 block; EBI2-expressing cells, 60 min; 0% vehicle, 100% 7α,25-dihydroxycholesterol control; activation, % at 5 µM; 2,400 tested, under 10 active; AID 652000, 2013;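 active = activation of at least 50%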
bGal counter: E. coli beta-galactosidase enzyme inhibition, confirmation, counter-screen for EBI2 antagonist project, biochemical, luminescence, single concentration; shares compounds with EBI2 block; purified beta-galactosidase, luminescent Galacton Star, 15 min; inhibition, % at 5 µM; hit rate 1% among 2,400;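 active = replicate-average signal at least 3 plate SD below neutral wells, shown as high inhibition, flagging enzyme-inhibiting false positives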;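 also: 0% = DMSO wells with enzyme and 100% = wells lacking enzyme; higher means stronger loss of beta-gal luminescence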
* marks the source's active call; other numbers are inactive results; nt = no result shown; ! = not active in a repeat. Shown are actives, neighbours in structure and some others; about 2.2% of the full set was active somewhere.

SMILES	CXCR6 block	APJ antag	CCR6 antag	HTR2A ag	EBI2 block	APJ ag	EBI2 antag conf	EBI2 agonist	bGal counter
O=Cc1c(NCCc2ccc(F)cc2)c2ccccc2[nH]c1=O	3.9	15.6	11.3	-4.0	44.6*	0.3	4.0	-1.2	-9.4
Cc1cc(C(=O)N/N=C/c2cccc([N+](=O)[O-])c2O)n[nH]1	30.3	22.8	24.2	0.5	-10.7	-8.6	nt	nt	nt
CN1CCN(C(=O)/C=C\c2ccc(Cl)cc2)CC1	4.5	-4.4	-7.1	-0.2	88.5*	-3.3	66.2*	1.8	3.5
CN1OC[C@@H]2CN(C(=S)NCCc3ccccc3)[C@H](c3ccc(-n4ccnc4)cc3)C[C@@H]21	7.6	nt	nt	-2.7	5.1	nt	nt	nt	nt
COc1ccc(-n2nnnc2C(c2ccccc2)N2CCN(C/C=C/c3ccccc3)CC2)cc1 (stereo not given)	9.3	nt	nt	-9.6	52.7*	nt	40.6	0.6	-0.7
Cc1ccc(OCC(O)CN2CCN(c3ccccc3)CC2)cc1 (stereo not given)	8.4	0.6	15.4	0.9	30.7	1.6	nt	nt	nt
CCOc1ccc(OCC)c(NC(=O)CN(c2ccc(C)cc2)S(=O)(=O)c2c(C)noc2C)c1	8.9	-4.4	18.6	5.6	72.5*	-4.1	34.3	0.2	1.7
COc1ccc2c(CN(Cc3ccccc3)Cc3ccccc3)cc(=O)oc2c1	6.5	nt	nt	-3.1	51.7*	nt	20.6	-1.1	-13.1
O=C(Nc1ccc2ccccc2c1)c1ccc(NS(=O)(=O)c2ccc(Br)s2)cc1	-7.1	-31.9	0.8	-6.9	44.2*	2.7	15.0	0.5	3.4
CCc1nc2ccc(C(=O)Nc3cc(-c4ccccc4)ccc3OC)cn2c1N(C)Cc1ccc(OC)cc1	12.9	nt	nt	-3.2	44.5*	nt	0.0	-0.2	-6.4
CCCCOCCCNC(=O)C[C@@H]1C[C@@]2(C(=O)OC)CC(C)(C)CC=C2N(Cc2ccc3c(c2)OCO3)C1=O	nt	nt	nt	1.6	1.3	nt	nt	nt	nt
CCCS(=O)(=O)N1CCN(C(=O)COc2ccc(OC)cc2)CC1	0.9	-24.9	-7.5	1.5	61.7*	-1.8	42.1	1.6	10.9
Cc1ccc(/C=C/C(=O)Nc2ccc(O)c3c(=O)cc(-c4ccccc4Cl)oc23)cc1	4.9	6.6	7.9	4.6	43.7*	-2.9	26.8	-0.2	6.8
C[C@H]1CN([C@@H](C)CO)S(=O)(=O)c2ccc(Br)cc2O[C@H]1CN(C)C(=O)Cc1ccccc1	0.3	nt	nt	-4.6	0.9	nt	nt	nt	nt
COc1ccc(S(=O)(=O)N(C)C[C@@H]2Oc3cc(C#CC4CCCCC4)ccc3S(=O)(=O)N([C@@H](C)CO)C[C@@H]2C)cc1	9.7	nt	nt	2.5	28.8	nt	nt	nt	nt
O=C(Nc1ccccc1)c1cc(C2CCCCN2C(=O)OCCF)on1 (stereo not given)	2.3	nt	nt	7.7	1.0	nt	nt	nt	nt
Cc1ccccc1NS(=O)(=O)c1ccc2c(c1)CCC(=O)N2	-5.3	nt	nt	-0.5	-5.9	nt	nt	nt	nt
CC(=O)N1CCc2cc(NC(=O)C3(C)CCN3Cc3ccc(C(C)C)cc3)ccc21 (stereo not given)	8.1	nt	nt	3.6	9.8	nt	nt	nt	nt
CCn1c(SCC(=O)NNC(=O)c2ccc(OC)cc2)nnc1-c1cccnc1	7.2	2.3	15.5	3.9	58.8*	-3.1	14.9	1.1	2.4
CCNC(=O)C1(C)CCCN(C(=O)c2ccc3c(c2)C(C)(C)CCC3(C)C)C1 (stereo not given)	0.2	nt	nt	2.1	-0.3	nt	nt	nt	nt
Cc1cccc(OCC(=O)N2CCC3(CC2)CC(=O)c2ccccc2O3)c1	-1.5	9.5	6.8	-4.5	30.8	-0.8	nt	nt	nt
CC(C)CNc1nnnc2c1sc1nc(N3CCOCC3)c3c(c12)CCCC3	17.4	15.0	17.4	-5.5	22.5	0.5	nt	nt	nt
c1ccc(COc2cccc(-c3cc4nc(NCCCn5ccnc5)ccn4n3)c2)cc1	-2.7	nt	nt	-9.1	26.8	nt	nt	nt	nt
Cc1ccc(S(=O)(=O)N2CCN(C(=O)CCOc3ccccc3C)CC2)cc1C	0.1	15.3	-7.8	-7.8	47.7*	8.3	24.6	0.4	6.3
c1ccc(Nc2nc(N3CCOCC3)nc(N3CCOCC3)n2)cc1	2.8	-7.1	-6.4	2.9	-3.2	-1.5	nt	nt	nt
SMILES	CXCR6 block	APJ antag	CCR6 antag	HTR2A ag	EBI2 block	APJ ag	EBI2 antag conf	EBI2 agonist	bGal counter
CC(=O)NC(c1ccccc1)c1nc(-c2cccs2)cs1 (stereo not given)	-1.1	nt	nt	4.3	-8.3	nt	nt	nt	nt
CCOc1ccccc1N1CCN(C(=O)c2cc3c(C)cc(C)cc3[nH]2)CC1	-6.7	-2.5	-0.7	0.3	52.3*	-2.1	34.6	0.4	9.8
CC(=O)Nc1ccc(S(=O)(=O)N(C)c2ccccc2)cc1	-5.3	5.0	14.6	-1.6	-6.2	-4.9	nt	nt	nt
O=C(/C=C/c1ccc2ccccc2n1)N1CCN(S(=O)(=O)c2ccc(F)cc2)CC1	-8.5	5.1	19.0	1.8	50.0*	-4.7	38.8	1.2	11.3
COc1ccc(NC(=O)c2ccc(COCC(F)(F)C(F)F)cc2)cc1	-5.5	-10.2	15.9	-2.0	44.3*	-2.5	21.1	0.1	-17.4
CC(=O)NC(c1ccccc1)c1nc(-c2cccc(C(F)(F)F)c2)cs1 (stereo not given)	-2.1	nt	nt	-2.1	4.7	nt	nt	nt	nt
FC(F)Oc1ccc(NC(=S)Nc2ccc3cn[nH]c3c2)cc1	2.6	-24.2	-2.6	-1.7	53.2*	0.2	47.4	0.2	-14.4
CCC(CO)Nc1ccn2nc(-c3cccs3)cc2n1 (stereo not given)	1.1	nt	nt	1.7	-5.0	nt	nt	nt	nt
Cc1ccc(-n2nnnc2-c2ccccc2Br)cc1	2.5	-4.5	-1.5	3.0	37.8*	-0.4	45.2	-1.8	-17.3
CCOC(=O)C1CCN(C(=O)/C=C/c2ccc3c(c2)OCO3)CC1	8.9	7.4	2.3	11.9	55.8*	-3.3	33.4	-0.6	-8.8
COc1cc(NC(=O)c2cc3nc(C4CC4)cc(C(F)(F)F)n3n2)c(OC)cc1Cl	4.0	-9.8	7.9	8.1	37.6*	-1.6	7.1	-1.4	-11.4
